Active and inactive are the calls of the source. No cut-off for these calls is given here.
Legend:
[1] = molecular target: T1, Glucocorticoid receptor (Rattus norvegicus) (UniProt P06536); experiment: In vivo glucocorticoid profile, depression of adrenal weight in rat at 50 mg/kg peroral dose; assay type: functional, organism-based; set-up: dose 50 mg/kg
T1 sequence (whole entry): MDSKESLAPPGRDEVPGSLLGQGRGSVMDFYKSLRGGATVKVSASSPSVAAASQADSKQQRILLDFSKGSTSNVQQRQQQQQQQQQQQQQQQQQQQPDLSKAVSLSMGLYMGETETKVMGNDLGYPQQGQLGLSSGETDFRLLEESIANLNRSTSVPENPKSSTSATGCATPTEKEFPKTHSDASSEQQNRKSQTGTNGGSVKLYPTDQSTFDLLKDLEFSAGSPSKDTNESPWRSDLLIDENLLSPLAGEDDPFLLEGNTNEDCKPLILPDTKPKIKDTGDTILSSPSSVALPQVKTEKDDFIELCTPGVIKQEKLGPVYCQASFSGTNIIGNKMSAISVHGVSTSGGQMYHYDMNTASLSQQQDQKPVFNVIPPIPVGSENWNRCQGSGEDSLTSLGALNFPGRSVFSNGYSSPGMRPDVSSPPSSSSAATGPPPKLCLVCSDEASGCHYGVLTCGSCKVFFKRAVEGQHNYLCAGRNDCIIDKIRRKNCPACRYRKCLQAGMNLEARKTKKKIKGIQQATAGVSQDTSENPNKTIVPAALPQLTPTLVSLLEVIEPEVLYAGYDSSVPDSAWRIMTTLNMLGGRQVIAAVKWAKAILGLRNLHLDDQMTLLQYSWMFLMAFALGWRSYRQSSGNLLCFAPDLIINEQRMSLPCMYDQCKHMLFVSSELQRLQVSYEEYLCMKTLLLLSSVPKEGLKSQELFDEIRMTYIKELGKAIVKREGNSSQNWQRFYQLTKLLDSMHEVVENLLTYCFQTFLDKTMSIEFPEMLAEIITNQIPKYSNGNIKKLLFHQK
Procedure, shortened: (§1)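 Two-week oral glucocorticoid profile in rats. Thymus weight, adrenal weight and body weight gain are each expressed as % change from control.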

[2] = molecular target: T1, Glucocorticoid receptor (Rattus norvegicus); experiment: In vivo antiinflammatory activity in the rat, alpha-tocopherol filled pouch 25 mg/kg peroral dose; IA = inactive; assay type: functional, organism-based; set-up: dose 25 mg/kg
Procedure, shortened: (§2)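 Rats receive an air-filled pouch injected with 0.5 mL DL-α-tocopherol. Oral doses are given daily for 7 days, starting on the day of pouch formation, as suspensions in 1% gum tragacanth. ED50 is in mg/kg po.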

[3] = molecular target: T1, Glucocorticoid receptor (Rattus norvegicus); experiment: In vivo glucocorticoid profile, depression of body weight gain without altered food consumption in rat at 50 mg/kg peroral dose; assay type: functional, organism-based; set-up: dose 50 mg/kg; procedure, shortened: as §1
[4] = molecular target: T1, Glucocorticoid receptor (Rattus norvegicus); experiment: In vivo glucocorticoid profile, depression of thymus weight in rat at 50 mg/kg peroral dose; assay type: functional, organism-based; set-up: dose 50 mg/kg; procedure, shortened: as §1
[5] = molecular target: T1, Glucocorticoid receptor (Rattus norvegicus); experiment: (§3) In vivo glucocorticoid profile, depression of adrenal weight in rat at 100 mg/kg peroral dose; assay type: functional, organism-based; set-up: dose 100 mg/kg
Procedure, shortened: (§4)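 Two-week oral dosing test in rats. At the end, thymus weight, adrenal weight and body weight gain are recorded and expressed as % change from control.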

[6] = molecular target: T1, Glucocorticoid receptor (Rattus norvegicus); experiment: In vivo glucocorticoid profile, depression of thymus weight in rat at 100 mg/kg peroral dose; assay type: functional, organism-based; set-up: dose 100 mg/kg; procedure, shortened: as §1
[7] = molecular target: T1, Glucocorticoid receptor (Rattus norvegicus); experiment: In vivo antiinflammatory activity in the rat, alpha-tocopherol filled pouch 50 mg/kg peroral dose; IA = inactive; assay type: functional, organism-based; set-up: dose 50 mg/kg
[8] = molecular target: T1, Glucocorticoid receptor (Rattus norvegicus); experiment: In vivo glucocorticoid profile, depression of body weight gain without altered food consumption in rat at 100 mg/kg peroral dose; assay type: functional, organism-based; set-up: dose 100 mg/kg; procedure, shortened: as §1
[9] = molecular target: T1, Glucocorticoid receptor (Rattus norvegicus); experiment: In vivo glucocorticoid profile, depression of adrenal weight in rat at 5 mg/kg peroral dose; assay type: functional, organism-based; set-up: dose 5 mg/kg; procedure, shortened: as §1
[10] = molecular target: T1, Glucocorticoid receptor (Rattus norvegicus); experiment: (§5) In vivo glucocorticoid profile, depression of body weight gain without altered food consumption in rat at 5 mg/kg peroral dose; assay type: functional, organism-based; set-up: dose 5 mg/kg; procedure, shortened: as §4
[11] = molecular target: T1, Glucocorticoid receptor (Rattus norvegicus); experiment: (§6) In vivo glucocorticoid profile, depression of adrenal weight in rat at 25 mg/kg peroral dose; assay type: functional, organism-based; set-up: dose 25 mg/kg; procedure, shortened: as §1
[12] = molecular target: T1, Glucocorticoid receptor (Rattus norvegicus); experiment: (§7) In vivo glucocorticoid profile, depression of thymus weight in rat at 25 mg/kg peroral dose; assay type: functional, organism-based; set-up: dose 25 mg/kg; procedure, shortened: as §1
[13] = molecular target: T1, Glucocorticoid receptor (Rattus norvegicus); experiment: In vivo antiinflammatory activity in the rat, alpha-tocopherol filled pouch 70 mg/kg peroral dose; IA = inactive; assay type: functional, organism-based; set-up: dose 70 mg/kg
[14] = molecular target: T1, Glucocorticoid receptor (Rattus norvegicus); experiment: (§8) In vivo glucocorticoid profile, depression of body weight gain without altered food consumption in rat at 25 mg/kg peroral dose; assay type: functional, organism-based; set-up: dose 25 mg/kg; procedure, shortened: as §1
[15] = molecular target: T1, Glucocorticoid receptor (Rattus norvegicus); experiment: In vivo glucocorticoid profile, depression of adrenal weight in rat at 1 mg/kg peroral dose; assay type: functional, organism-based; set-up: dose 1 mg/kg; procedure, shortened: as §1
[16] = molecular target: T1, Glucocorticoid receptor (Rattus norvegicus); experiment: as §6; assay type: functional, organism-based; set-up: dose 25 mg/kg; procedure, shortened: as §4; remark: listed apart in the source
[17] = molecular target: T1, Glucocorticoid receptor (Rattus norvegicus); experiment: In vivo glucocorticoid profile, depression of thymus weight in rat at 1 mg/kg peroral dose; assay type: functional, organism-based; set-up: dose 1 mg/kg; procedure, shortened: as §1
[18] = molecular target: T1, Glucocorticoid receptor (Rattus norvegicus); experiment: as §7; assay type: functional, organism-based; set-up: dose 25 mg/kg; procedure, shortened: as §4; remark: listed apart in the source
[19] = molecular target: T1, Glucocorticoid receptor (Rattus norvegicus); experiment: as §8; assay type: functional, organism-based; set-up: dose 25 mg/kg; procedure, shortened: as §4; remark: listed apart in the source
[20] = molecular target: T1, Glucocorticoid receptor (Rattus norvegicus); experiment: In vivo glucocorticoid profile, depression of thymus weight in rat at 5 mg/kg peroral dose; assay type: functional, organism-based; set-up: dose 5 mg/kg; procedure, shortened: as §1
[21] = molecular target: T1, Glucocorticoid receptor (Rattus norvegicus); experiment: In vivo anti-inflammatory activity in the rat, alpha-tocopherol filled pouch peroral dose; assay type: functional, organism-based; procedure, shortened: as §2
[22] = molecular target: T1, Glucocorticoid receptor (Rattus norvegicus); experiment: In vivo glucocorticoid profile, depression of body weight gain without altered food consumption in rat at 1 mg/kg peroral dose; assay type: functional, organism-based; set-up: dose 1 mg/kg; procedure, shortened: as §4
[23] = molecular target: T1, Glucocorticoid receptor (Rattus norvegicus); experiment: Relative binding affinity (RBA) for glucocorticoid receptor from rat liver cytosol by displacement of [3H]-RU-28,362
Procedure, shortened: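 Competitive binding to glucocorticoid receptor in liver cytosol from adrenalectomized rats, with [3H]RU28362 as ligand. RBA is derived from the concentrations of dexamethasone and of competitor giving 50% binding inhibition. A value of zero means binding was too low to measure.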

[24] = molecular target: T1, Glucocorticoid receptor (Rattus norvegicus); experiment: In vivo antiinflammatory activity in the rat, alpha-tocopherol filled pouch 48 mg/kg peroral dose; IA = inactive; assay type: functional, organism-based; set-up: dose 48 mg/kg
[25] = molecular target: T1, Glucocorticoid receptor (Rattus norvegicus); experiment: In vivo antiinflammatory activity in the rat, alpha-tocopherol filled pouch peroral dose; IA = inactive; assay type: functional, organism-based; procedure, shortened: as §2
[26] = molecular target: T1, Glucocorticoid receptor (Rattus norvegicus); experiment: as §3; assay type: functional, organism-based; set-up: dose 100 mg/kg; procedure, shortened: as §1; remark: listed apart in the source
[27] = molecular target: T1, Glucocorticoid receptor (Rattus norvegicus); experiment: In vivo antiinflammatory activity in the rat, alpha-tocopherol filled pouch 100 mg/kg peroral dose; IA = inactive; assay type: functional, organism-based; set-up: dose 100 mg/kg; procedure, shortened: as §2
[28] = molecular target: T1, Glucocorticoid receptor (Rattus norvegicus); experiment: as §5; assay type: functional, organism-based; set-up: dose 5 mg/kg; procedure, shortened: as §1; remark: listed apart in the source

SMILES: CCCN1C(=O)N(CCC)C(=O)C2(CC=C3[C@H](CCC4=Cc5c(cnn5-c5ccc(F)cc5)C[C@@]43C)O2)C1=O
- Change [1]: 0%
- ED50 [2]: inactive
- Weight gain [3]: 0
- Change [4]: 0%

SMILES: C[C@]12Cc3cnn(-c4ccccc4)c3C=C1CC[C@@H]1OC3(CC=C12)C(=O)NC(=O)NC3=O
- Change [5]: 0%
- Change [1]: 0%
- Change [6]: 0%
- ED50 [7]: inactive
- Weight gain [8]: 0
- Weight gain [3]: 0
- Change [4]: -34%

SMILES: CC(=O)C1CC=C2[C@H](CCC3=Cc4c(cnn4-c4ccc(F)cc4)C[C@@]32C)C1C(C)=O (some centres undefined)
- Change [9]: -40%
- Weight gain [10]: -80

SMILES: COC(=O)CN1C(=O)N(CC(=O)OC)C(=O)C2(CC=C3[C@H](CCC4=Cc5c(cnn5-c5ccc(F)cc5)C[C@@]43C)O2)C1=O
- Change [11]: 0%
- Change [12]: 0%
- ED50 [13]: inactive
- Weight gain [14]: 0

SMILES: CCN1C(=O)N(CC)C(=O)C2(CC=C3[C@H](CCC4=Cc5c(cnn5-c5ccc(F)cc5)C[C@@]43C)O2)C1=O
- Change [5]: -45%
- Change [11]: 0%
- ED50 [2]: inactive
- Change [12]: -34%
- Change [6]: -34%
- Weight gain [14]: 0

SMILES: C[C@]12Cc3cnn(-c4ccc(F)cc4)c3C=C1CC[C@@H]1OC3(CC=C12)C(=O)NC(=O)NC3=O
- Change [9]: -30%
- Change [15]: 0%
- Change [16]: -53%
- Change [17]: 0%
- Change [18]: -84%
- Weight gain [19]: -180
- Weight gain [10]: -140
- Change [20]: -72%
- ED50 [21]: 4 mg/kg
- Weight gain [22]: -65

SMILES: CN1C(=O)N(C)C(=O)C2(CC=C3[C@H](CCC4=Cc5c(cnn5-c5ccncc5)C[C@@]43C)O2)C1=O
- RBA [23]: 0.72%

SMILES: C=CCN1C(=O)N(CC=C)C(=O)C2(CC=C3[C@H](CCC4=Cc5c(cnn5-c5ccc(F)cc5)C[C@@]43C)O2)C1=O
- Change [1]: -37%
- ED50 [24]: inactive
- Weight gain [3]: -58
- Change [4]: -34%

SMILES: C[C@]12Cc3cnn(-c4ccc(F)cc4)c3C=C1CC[C@H]1C2=CCCC1c1ccccn1 (some centres undefined)
- ED50 [25]: inactive
- Change [26]: -48%
- Change [6]: -64%
- Weight gain [8]: -88

SMILES: CCOC(=O)C1(C(=O)OCC)CCC=C2[C@@H]1CCC1=Cc3c(cnn3-c3ccc(F)cc3)C[C@@]12C
- Change [9]: 0%
- ED50 [27]: inactive
- Change [26]: -47%
- Change [6]: -80%
- Weight gain [8]: -186
- Weight gain [28]: 0
- Change [20]: 0%

From ChEMBL document CHEMBL1126871, “Non-steroidal glucocorticoid-like substances: receptor binding and in vivo activity” (J Med Chem, 1993)
